Test results reported in the array DNA melting data of Ke et al. (doi:10.1101/2024.01.08.574731).

How the values were obtained:
[1] = melting temperature; fluorescence melt of hairpins on a sequencing array, two-state fit, raised by 9.35 °C to match UV melts; settings: sodium 0.088 M
Outline: (§1)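 Library hairpins on a sequenced MiSeq flow cell carried annealed Cy3 and quencher oligos, and their Cy3 fluorescence was imaged in 50 mM Na-HEPES pH 8.0 with 25 mM NaCl, in 2.5 °C steps up to 60 °C. Signals were normalised to Cy3 before quenching and to control constructs. Melting temperature and folding enthalpy were obtained from bootstrapped two-state fits, combined by inverse-variance weighting across four replicates, and the fitted temperatures were then raised by 9.35 °C to match UV melts.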

[2] = folding enthalpy; higher = less favourable; fluorescence melt of hairpins on a sequencing array, two-state fit; settings: sodium 0.088 M
Outline: as §1

Sequence | Tm [1] [°C] | folding enthalpy [2] [kcal/mol]
GGTCTAGGAAACTAGACC (((((((....))))))) | 60.5 | -47.7
GGTCTCGAAAGAGAAACC ((((((....)))..))) | 34.7 | -21.5
GGTCTCGAAAGAGCAACC ((((((....)))..))) | 34.5 | -14.2
GGTCTCGAAAGAGCCACC ((((((....)))..))) | 43.3 | -14.8
GGTCTCGAAAGAGGAACC ((((((....)))..))) | 35.1 | -16.9
GGTCTCGGAAACGAGATC (.(((((....))))).) | 52.1 | -38.2
GGTCTGGCGAAAGCCACC (((..(((....)))))) | 27.1 | -7.45
GGTCTTGGAAACAAGGTC (..((((....))))..) | 30.4 | -12
GGTGAACGAAAGTTAACC (((.(((....))).))) | 49.2 | -34.1
GGTGAAGGAAACTTCGCC ((.((((....)))).)) | 52.6 | -45.2
GGTGAAGGAAACTTCGTC (..((((....))))..) | 26.6 | -12
GGTGACCGAAAGGTTACC (((.(((....))).))) | 60.5 | -40
GGTGACGAAAGTCAGACC ((((((....)))..))) | 44.6 | -14.6
GGTGACGAAAGTCATACC ((((((....)))..))) | 40.7 | -13.6
GGTGACGAAAGTCGACC ((((((....))).))) | 53.4 | -23.1
GGTGACGAAAGTCGGACC ((((((....)))..))) | 42.1 | -15.8
GGTGACGAAAGTCTAACC ((((((....)))..))) | 42.2 | -18.2
GGTGAGAAATCACC (((((....))))) | 51 | -27.6
GGTGAGCGAAAGCTTACC (((.(((....))).))) | 59.3 | -26.7
GGTGAGGGAAACTTCGCC ((.((.(....).)).)) | 35.7 | -23.7
GGTGATACGAAAGTAACC (((..(((....)))))) | 33.6 | -11.7
GGTGATCCGAAAGGAACC (((..(((....)))))) | 33.2 | -18.7
GGTGATGGAAACATCGCC ((.((((....)))).)) | 55.6 | -45.2

Sequence | Tm [1] [°C] | folding enthalpy [2] [kcal/mol]
GGTGCCCGAAAGGGACC (((.(((....)))))) | 58.1 | -21.5
GGTGCCGAAAGGCATACC ((((((....)))..))) | 48.2 | -11.6
GGTGCCGAAAGGCCTACC ((((((....)))..))) | 39.6 | -10.7
GGTGCGGGAAACCGTACC (((.(((....))).))) | 58.1 | -44.7
GGTGCGGGAAACCGTGCC ((..(((....)))..)) | 53.1 | -46.1
GGTGCTGGAAACAGCGTC (..((((....))))..) | 41 | -12.8
GGTGGACGAAAGTCAACC (((.(((....))).))) | 56.6 | -40.3
GGTGGACGAAAGTCACC (((.(((....)))))) | 55.3 | -25.5
GGTGGCCGAAAGGCAACC (((.(((....))).))) | 66.5 | -28.1
GGTGGCCGAAAGGCGACC (((.(((....))).))) | 66.2 | -30.2
GGTGGCGAAAGCCACACC ((((((....)))..))) | 60 | -6.43
GGTGGCGAAAGCCGGACC ((((((....)))..))) | 46.8 | -12.1
GGTGGCGAAAGCCTAACC ((((((....)))..))) | 43.7 | -16.5
GGTGGCGCGAAAGCGACC (((..(((....)))))) | 52.8 | -9.77
GGTGGCGGAAACACCACC (((((.(....).))))) | 53.8 | -42.3
GGTGGGCGAAAGCCTACC (((.(((....))).))) | 65.6 | -22.3
GGTGGGGAAACCCACC ((((((....)))))) | 68.1 | -42.9
GGTGGGGGAAACCCCGCC ((.((((....)))).)) | 61.4 | -27.5
GGTGGGGGAAACCCCGTC (..((((....))))..) | 38.2 | -12
GGTGGGGGAAACTCCGCC ((.((.(....).)).)) | 49.6 | -26.4
GGTGGTGGAAACGTCACC ((((..(....)..)))) | 44.5 | -23.4
GGTGTACGAAAGTAACC (((.(((....)))))) | 47.8 | -24.5
GGTGTAGGAAACTGTACC (((..((....))..))) | 29.6 | -19.3

Sequence | Tm [1] [°C] | folding enthalpy [2] [kcal/mol]
GGTGTATCGAAAGATACC (((..(((....)))))) | 43.3 | -14.7
GGTGTCCCGAAAGGGACC (((..(((....)))))) | 49.5 | -9.51
GGTGTCGAAAGACATACC ((((((....)))..))) | 43.5 | -13.9
GGTGTCGAAAGACCAACC ((((((....)))..))) | 37.5 | -15.3
GGTGTCGAAAGACCTACC ((((((....)))..))) | 33.8 | -16.1
GGTGTCGAAAGACGGACC ((((((....)))..))) | 40.3 | -16.6
GGTGTCGGAAACGACATC (.(((((....))))).) | 54 | -26.8
GGTGTGAAAACACC (((((....))))) | 57.3 | -30.9
GGTGTGCGAAAGCAAACC (((.(((....))).))) | 56 | -35.5
GGTGTGCGAAAGCATACC (((.(((....))).))) | 63.6 | -38.4
GGTGTGTCGAAAGACACC (((..(((....)))))) | 47.8 | -10.2
GGTGTTGGAAACAACGCC ((.((((....)))).)) | 57.3 | -36.1
GGTGTTGGAAACAATGCC ((..(((....)))..)) | 41.8 | -21
GGTTAACGAAAGTTACC (((.(((....)))))) | 43.9 | -21.9
GGTTAACGAAAGTTCACC (((.(((....))).))) | 43 | -31.3
GGTTAAGAAATTAACC ((((((....)))))) | 43.5 | -23.8
GGTTAAGGAAACTTAACC (((((((....))))))) | 52.7 | -38.5
GGTTACCGAAAGGTTACC (((.(((....))).))) | 52.6 | -30.3
GGTTACGAAAGTAATACC ((((((....)))..))) | 33.5 | -14.9
GGTTACGAAAGTATGACC ((((((....)))..))) | 30.4 | -15.1
GGTTACGAAAGTATTACC ((((((....)))..))) | 29.6 | -15.2
GGTTACGGAAACATAACC (((((.(....).))))) | 35.8 | -17
GGTTACGGAAACGTAGCC ((.((((....)))).)) | 51.7 | -28.6

Sequence | Tm [1] [°C] | folding enthalpy [2] [kcal/mol]
GGTTACGGAAACGTAGTC (..((((....))))..) | 25.7 | -12.7
GGTTAGCGAAAGCTTACC (((.(((....))).))) | 52 | -23.2
GGTTAGGGAAACCTGATC (.(.(((....))).).) | 31 | -11.7
GGTTATCGAAAGATGACC (((.(((....))).))) | 51.7 | -48.6
GGTTATGGAAACACAACC ((((.((....)).)))) | 33.8 | -24.6
GGTTATGGAAACATAACC (((((((....))))))) | 55.6 | -41.1
GGTTCAGGAAACTGGATC (.(.(((....))).).) | 30 | -10.2
GGTTCCCCGAAAGGGACC (((..(((....)))))) | 45 | -17.9
GGTTCCCGAAAGGGGACC (((.(((....))).))) | 67.6 | -30.8
GGTTCCGAAAGGAGAACC ((((((....)))..))) | 45.1 | -24.5
GGTTCCGGAAACGAAACC ((((.((....)).)))) | 42.9 | -24.8
GGTTCCGGAAACGGAGTC (..((((....))))..) | 34.1 | -11.7
GGTTCCGGAAACGGGATC (.(.(((....))).).) | 39.9 | -19.4
GGTTCCTCGAAAGAGACC (((..(((....)))))) | 25.8 | -10.1
GGTTCGGGAAACCGAACC (((((((....))))))) | 69.2 | -38.2
GGTTCGGGAAACCGAGTC (..((((....))))..) | 36.5 | -13.1
GGTTCTGGAAACAGAATC (.(((((....))))).) | 45 | -34.2
GGTTCTGGAAACAGAGCC ((.((((....)))).)) | 50.6 | -30.5
GGTTCTGGAAACAGGACC (((.(((....))).))) | 50.6 | -45.3
GGTTCTTCGAAAGAAACC (((..(((....)))))) | 29.1 | -13.4
GGTTGACGAAAGTCTACC (((.(((....))).))) | 53.8 | -33.1
GGTTGAGGAAACTTGACC (((..((....))..))) | 32.1 | -14.6
